Data published in publication PMC6648324 (ACS Omega, 2019).
“And” between values parts separate entries of the source, which are not always exact repeats. Equal values may be shown once. Read-outs that look alike come from different tables or passages of the source.

Experiments:
[1] = cited from earlier work
[2] = Cyclic voltammetry in DMSO; format: physicochemical; details: 200 mV s^–1
How it was run: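 Flavone at ~2−2.5 mM in DMSO with 0.1 M n-Bu4NPF6 under Ar at 25 °C. Three-electrode cell: polished glassy carbon disk (0.07 cm2) working electrode, Pt wire counter, KCl(3 M)/Ag/AgCl reference (+210 mV vs NHE). Sweep rates 50 mV s−1 to 6 V s−1; peak potentials read at 200 mV s−1. E1/2 taken from the […] reduction wave.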

[3] = Diffusion-ordered spectroscopy NMR; format: physicochemical
[4] = CH3OH/H2O (80/20 w/w); I = 0.1 M (NEt4ClO4); 25.0(2) °C; [H^+] = 10^–2 M; cited from earlier work
[5] = Spectrophotometric titrations with FeNTA at pH 7.4; format: physicochemical; details: CH3OH/H2O (80/20 w/w), pH = 7.4 (HEPES), I = 0.1 M, 25.0(2) °C, nc = no complexation
How it was run: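 FeNTA made fresh from Fe(III) and solid NTA (~1:1, slight NTA excess) with a few drops of HClO4, then brought to pH 7.4 with 0.1 M HEPES. Flavone (stock ~10−5 M range) in 0.1 M HEPES pH 7.4 CH3OH/H2O was titrated with FeNTA. UV-vis spectra recorded at 25.0(2) °C, l = 1 cm. Constants fitted with Specfit. Ternary complexes checked by negative-mode ESI-MS.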

[6] = Stability of the flavone toward oxidation during the kinetic measurements; format: physicochemical; details: acidic conditions; CH3OH/H2O (80/20 w/w)
[7] = UV–vis absorption spectrophotometric titrations versus pH; format: physicochemical; details: CH3OH/H2O (80/20 w/w); I = 0.1 M (NEt4ClO4); T = 25.0(2) °C
How it was run: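 Flavone at 10−5−10−4 M in CH3OH/H2O was acidified, then titrated with base over 2 < pH < 12, with full equilibration after each addition. Spectra taken through a quartz immersion probe (l = 1 cm). Specfit analysis gave the 6-OH protonation constants and the spectra of the protonated species.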

| SMILES | E1/2 of the quasireversible signal (carbonyl) [2] | log K*FFe, conditional stability constant of the ferric complex [4] | log K*L·FeNTA (3σ), stability constant of the ferric NTA complex [5] | other results |
| --- | --- | --- | --- | --- |
| O=c1cc(-c2ccccc2)oc2cccc(O)c12 [5-OH-flavone] |  |  |  | pKa (5-OH) ([1]; CH3OH/water 1/1 w/w): 11.34; pKa (5-OH) ([1]; dioxane/water 1/1 w/w): 11.44 |
| O=c1cc(-c2ccccc2)oc2ccccc12 [F, 2-phenyl-chromone, reference compound] | −1.59 V/KCl(3 M)/Ag/AgCl |  |  |  |
| COc1ccc(-c2cc(=O)c3c(O)c(O)c(OC)cc3o2)cc1 [FOMe, ladanein] | −1.93 V/KCl(3 M)/Ag/AgCl | 6.0(3) | 4.7(4) | D0, diffusion coefficient [3]: 2.34 × 10^–6 cm^2 s^–1; log K*L·FeNTA (3σ), stability constant of the ferric NTA complex ([5]; listed as FOMe/ladanein): 4.7(4) and 4.9(6); stability of the free ligand in the absence of Fe(III) [6]: remained unaltered over a long period; log K^h (±σ), protonation constant (6-OH group) [7]: 10.33(5) |
| O=c1cc(-c2ccc(O)cc2)oc2cc(O)cc(O)c12 [apigenin] |  | 5.5(1) |  |  |
| COc1ccc(-c2cc(=O)c3c(O)c(OC)c(OC)cc3o2)cc1 [salvigenin, reference compound] |  | 5.8(2) | 5.8(7) |  |
